# Pyk2 oligo antag – Pyk2 (human) oligomerization antagonism | AID 1347419 | Q293 cells, Pyk2 FERM NanoBiT luminescence; hits give low values | z-score (the deposit names both 25 µM and 10 µM) | Q14289 | 0.83% of 99,000 active;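 active = Z-score of -3 or lower, scaled per plate to the spread of control and sample wells; inactive = z-score above -3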;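 note: negative z-score means lost luminescence so less FERM oligomerization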
# PTPN22 act – increases human PTPN22 phosphatase activity | Q9Y2R2 | recombinant LYP, DiFMUP fluorescence; 0 = plate median, 100 = signal doubled | activation, % at 2 µM | 0.11% of 96,000 active;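 active = activation at 2 µM above a set limit, the mean plus 5 SD, cut at about 37% in these data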
# Target sequence (Q9Y2R2 whole entry, looked up): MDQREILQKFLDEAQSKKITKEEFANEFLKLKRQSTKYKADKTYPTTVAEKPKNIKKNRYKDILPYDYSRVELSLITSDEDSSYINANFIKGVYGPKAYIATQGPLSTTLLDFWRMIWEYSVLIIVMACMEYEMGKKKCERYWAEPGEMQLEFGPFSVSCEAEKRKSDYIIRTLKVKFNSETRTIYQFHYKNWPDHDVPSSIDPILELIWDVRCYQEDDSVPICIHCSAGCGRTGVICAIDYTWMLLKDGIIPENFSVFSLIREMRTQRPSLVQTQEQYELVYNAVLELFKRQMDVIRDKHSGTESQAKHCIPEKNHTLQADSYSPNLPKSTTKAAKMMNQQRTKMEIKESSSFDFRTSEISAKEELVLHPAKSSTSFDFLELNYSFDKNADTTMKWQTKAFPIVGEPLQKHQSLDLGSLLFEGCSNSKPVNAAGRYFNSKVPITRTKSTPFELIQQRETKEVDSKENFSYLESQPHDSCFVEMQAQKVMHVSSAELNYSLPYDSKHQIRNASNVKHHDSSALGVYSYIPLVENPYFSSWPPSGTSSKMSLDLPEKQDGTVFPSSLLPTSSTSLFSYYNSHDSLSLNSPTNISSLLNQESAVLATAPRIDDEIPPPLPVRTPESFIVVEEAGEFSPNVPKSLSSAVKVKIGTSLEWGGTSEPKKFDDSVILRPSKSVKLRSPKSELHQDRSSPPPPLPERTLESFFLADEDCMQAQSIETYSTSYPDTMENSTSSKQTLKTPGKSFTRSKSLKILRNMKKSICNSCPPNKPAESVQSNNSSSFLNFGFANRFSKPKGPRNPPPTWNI
# HIV Rev-RRE inh – disrupts HIV-1 Rev binding to RRE RNA; Rev peptide-RRE RNA binding, FRET; P05866; 0.79% of 97,000 active; inhibition, % at 8 µM;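 active = inhibition above the screen-wide mean plus 3 SD, cut at about 35% in these data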
#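 assay system = Cy5-tagged RRE RNA duplex with fluorescein-tagged Rev peptide | incubation = 5 + 15 min at 25 °C | also added = labelled Rev peptide | measure = % inhibition of FRET ratio versus controls | benchmarks = DMSO wells as 0% and neomycin B wells as 100% inhibition | measured by = FRET fluorescence readout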
# LYP inh 2 – LYP (human) phosphatase inhibition | AID 640 | 0.21% of 96,000 active | inhibition, % at 2 µM | recombinant LYP catalytic domain, DiFMUP fluorescence;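 active = inhibition at 2 µM at or above a set limit, the screen mean plus 3 SD, cut at about 24% in these data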
# PTPN22 act conf – confirmation of human LYP phosphatase activators; shares compounds with PTPN22 act; Recombinant LYP, DIFMUP fluorescence, activation; zero set by plate's median compound well; activation, % at 2 µM; 100 tested, under 10 active; AID 1031; call rule not given here
# Hits are given with their value; i = inactive; nt = no result given. An excerpt weighted towards active compounds, which were near 1.8% of everything screened.
SMILES,Pyk2 oligo antag,PTPN22 act,HIV Rev-RRE inh,LYP inh 2,PTPN22 act conf
O=C(COc1ncnc2ccccc12)N1CCN(S(=O)(=O)c2ccc(Cl)cc2)CC1,i,nt,nt,nt,nt
COC(=O)C1C(=O)C2=C(CC1C)NC(C)=C(C(=O)OCc1ccc(OC)cc1)C2c1ccc(C)o1 (configuration not stated),i,i,i,i,nt
CC(=O)[C@H]1[C@@H]2C(=O)N(c3cccc(Cl)c3)C(=O)[C@@H]2[C@H]2c3ccccc3C=CN21,i,i,60,i,nt
Cc1ccc(NC(=O)C2CCCN2C(=O)Oc2ccccc2)cc1 (configuration not stated),i,39,i,i,i
COc1ccc(C(=O)Nc2nc(-c3cccs3)cs2)cc1,i,i,i,i,nt
OCCOc1ccc(C2=NCCO2)cc1,i,38,i,i,i
CCN1C(=O)C2C(c3cccc(F)c3)NC(CC)(C(=O)OC)C2C1=O (configuration not stated),i,42,i,i,i
Cc1nnc(NC(=O)c2ccccc2F)s1,i,38,i,i,i
CC(Sc1ccc(Cl)cc1)C(=O)NCc1cccnc1 (configuration not stated),i,37,i,i,i
CC(C)COC(=O)c1cc(=O)[nH]c2ccccc12,i,i,i,i,nt
Cc1cccc(NC(=O)CSc2nnc(Cn3cnc4ccccc43)o2)c1,i,38,i,i,i
Nc1cc(N)nc(SCC(=O)c2ccccc2)n1,i,43,i,i,i
CC1CCN(c2ncnc3nc[nH]c23)CC1,nt,42,i,i,i
CCOC(=O)C(Oc1ccc2c(-c3ccccc3)cc(=O)oc2c1C)c1ccccc1 (configuration not stated),i,nt,nt,nt,nt
COc1ccc(C2C(C(=O)Nc3ccc4c(c3)OCCO4)c3ccccc3C(=O)N2C)cc1 (configuration not stated),i,i,i,i,nt
CC(C)(C)NC(=O)Cn1ccc(=N)c2ccccc21,i,45,i,i,i
COc1ccccc1NC(=O)Cc1noc(CSc2nnc(C)s2)n1,i,46,i,i,i
Cc1ccccc1OCC(=O)OC(C)CN1CCN(C)CC1 (configuration not stated),i,48,i,i,i
O=C(Nc1cccc2ncccc12)c1cccnc1,i,i,i,i,nt
Cc1ccc2nc(SCC(=O)Nc3nnc(SCC(N)=O)s3)[nH]c2c1,i,i,i,i,nt
Cn1cc(CC(=O)NCCCN2CCCC2=O)c2ccccc21,nt,i,nt,i,nt
Cc1ccc(N=Nc2c(N)[nH]n3c(=O)cc(-c4ccccc4)nc23)cc1,i,i,i,i,nt
CCOc1cc(Cl)c(NC(=O)c2ccco2)cc1OCC,i,nt,nt,nt,nt
Cc1cccc(NC(=O)C(NS(=O)(=O)c2ccc3c(c2)CCC(=O)N3)c2ccccc2)n1 (configuration not stated),i,i,i,i,nt
CCOC(=O)c1ccc(NC(=O)CC2SCCNC2=O)cc1 (configuration not stated),i,i,i,i,nt
SMILES,Pyk2 oligo antag,PTPN22 act,HIV Rev-RRE inh,LYP inh 2,PTPN22 act conf
CC(=O)N1c2c(cc(Br)cc2S(=O)(=O)NCC2COc3ccccc3O2)CC1C (configuration not stated),i,38,i,i,i
CC(=O)Nc1nc(C2COc3ccccc3O2)cs1 (configuration not stated),i,41,i,i,i
Cc1cccc(CSc2ncc(CO)n2C)c1,i,38,i,i,i
COc1ccc(Nc2c(C)cccc2C)cc1,i,39,i,i,i
CC(=O)N1CCc2cc(S(=O)(=O)NCCC(=O)NC3CCCc4ccccc43)ccc21 (configuration not stated),i,i,i,i,nt
COc1ccc(C(=O)N2CCc3cc(OC)c(OC)cc3C2c2cccc([N+](=O)[O-])c2)cc1OC (configuration not stated),i,39,i,i,i
O=C(CCCC1=NS(=O)(=O)c2ccccc2N1)N1CCN(c2ccccc2)CC1,i,40,i,i,i
COc1ccc(/C=c2\sc3nc(-c4ccccc4)c(-c4ccccc4)n3c2=O)cc1OC,i,i,i,i,nt
COc1ccc(C(=O)NCCCN2CCOCC2)cc1OC,i,44,i,i,i
Cc1cc(C)n(-c2nncn2NC(=O)c2ccc(Cl)cc2O)n1,i,i,i,i,nt
CCc1onc(C)c1C(=O)Nc1cc(C)ccc1OC,i,40,i,i,i
Cc1ccc2nsnc2c1S(=O)(=O)N1CCOCC1,i,i,i,i,nt
CCOC(=O)C(Oc1ccc2c(-c3ccc(OC)cc3)cc(=O)oc2c1C)c1ccccc1 (configuration not stated),i,44,i,i,i
Cn1c(=O)[nH]c(=O)c2[nH]c(N(Cc3ccccc3)Cc3ccccc3)nc21,-3.2,i,i,i,nt
O=C(Nc1ccccc1)c1ccccc1CC[N+](=O)[O-],i,i,i,i,nt
CCC(=O)N1CCc2cc(Br)cc(S(=O)(=O)CCC(=O)NCC3CCCO3)c21 (configuration not stated),i,49,i,i,i
CCOC(=O)CSCc1c(C#N)c2ccccc2n1C,i,40,i,i,i
Cc1ccc(C(=O)C2=C(O)C(=O)N(c3ncccn3)C2c2ccc(Cl)cc2)o1 (configuration not stated),i,i,i,i,nt
O=C1C2C3C=CC(C3)C2C(=O)N1CCc1ccccc1 (configuration not stated),i,i,i,i,nt
N#Cc1c(N)nc(SCc2ccccn2)c(C#N)c1-c1cccs1,-3.8,i,i,i,nt
COc1cccc(SCc2noc(C(=O)NCC3CCCO3)c2C(=O)O)c1 (configuration not stated),nt,54,i,i,i
CCOc1cc(S(=O)(=O)NCc2ccccn2)ccc1Cl,i,37,i,i,i
CCN(CC)CC#CCC(C)(c1ccccc1)c1ccccc1,i,i,i,i,nt
CC(=O)NC1=C(C#N)C(c2ccccc2)c2c(ccc3ccccc23)O1 (configuration not stated),i,i,i,i,nt
O=C([C@H](Cc1ccccc1)NS(=O)(=O)c1ccc(Cl)cc1)N1CC[C@@]2(O)CCCC[C@H]2C1,i,i,i,i,nt
SMILES,Pyk2 oligo antag,PTPN22 act,HIV Rev-RRE inh,LYP inh 2,PTPN22 act conf
N/C(COc1cccc(C(F)(F)F)c1)=N\NC(=O)c1cccnc1Oc1ccccc1,i,i,i,i,nt
NC(=O)c1nc(N2CCOCC2)nc(N2CCOCC2)n1,i,41,i,i,i
CC(NC(=O)Nc1cccc([N+](=O)[O-])c1)(C(F)(F)F)C(F)(F)F,i,i,i,i,nt
CCOC(=O)c1c(C(F)(F)C(F)(F)C(F)(F)C(F)(F)F)n[nH]c1C,i,i,i,i,nt
CCCc1nn(C)c2c1C(c1ccncc1)C(C#N)=C(N)O2 (configuration not stated),i,57,i,i,i
O=[n+]1c2c(n([O-])c3cc(F)ccc31)CCCC2,i,i,i,i,nt
C#CCn1c(S(=O)(=O)Cc2ccc(F)cc2)nc(-c2ccccc2)c1-c1ccccc1,i,45,i,i,i
CCOC(=O)c1cnc(SCC(=O)Nc2nc(C)c(C)s2)nc1N,i,i,i,i,nt
O=C(NCC1CCCO1)c1onc(CSc2ccc(Cl)cc2)c1C(=O)O (configuration not stated),nt,i,i,i,nt
